For orientation: IC50 means the concentration that gives 50% inhibition.

The record followed here is ChEMBL document CHEMBL4229360, “Antimalarial agents against both sexual and asexual parasites stages: structure-activity relationships and biological studies of the Malaria Box compound 1-[5-(4-bromo-2-chlorophenyl)furan-2-yl]-N-[(piperidin-4-yl)methyl]methanamine (MMV019918) and analogues” (Eur J Med Chem, 2018).

The structures appear in SMILES notation.

Series [1] concerns Plasmodium falciparum. The series can be described thus: Antiplasmodial activity against chloroquine-sensitive Plasmodium falciparum D10 after 72 hrs by lactate dehydrogenase assay. Format: functional, organism-based. Particulars: D10, 72 h. The gist of the method:
(§1)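 Asynchronous blood-stage cultures at 1–1.5% parasitemia and 1% final hematocrit in human A+ RBCs, RPMI 1640 with 1% AlbuMax, hypoxanthine, HEPES and glutamine. Serial dilutions from DMSO stocks, final DMSO <1%. Incubated 72 h at 37 °C under 1% O₂/5% CO₂. IC50 is the mean of ≥3 experiments in duplicate.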

Series [2] concerns Plasmodium falciparum. The series is described as follows: Antiplasmodial activity against chloroquine-resistant Plasmodium falciparum W2 after 72 hrs by lactate dehydrogenase assay. The following applies: W2, 72 h. Format: functional, organism-based. The gist of the method: as §1
Series [3] in a line: Cytotoxicity against mouse NIH/3T3 cells after 24 hrs by neutral red uptake assay. It counts as cell-based, NIH3T3. Particulars: read-out: TC50. The gist of the method:
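NIH3T3 cells exposed for 24 h; viability by neutral red uptake. Mean of three experiments, six replicates each.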

Series [4] concerns Plasmodium falciparum. The series can be described thus: Gametocytocidal activity against Plasmodium falciparum 3D7 elo1-pfs16-CBG99 late-stage (4 to 5) gametocytes assessed as inhibition of parasite viability after 72 hrs by luciferase reporter assay. Format: functional, organism-based. Particulars: 3D7 elo1-pfs16-CBG99, 72 h. The essentials:
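Transgenic 3D7elo1-pfs16-CBG99 gametocytes express CBG99 luciferase from the pfs16 promoter. Stage IV–V gametocytes (Giemsa-checked) were exposed at day 8–10 after NAG addition to serial dilutions in complete medium for 72 h. Samples at 2% haematocrit were then mixed 1:1 with D-luciferin (1 mM, pH 5.5 citrate) for 10 min and luminescence was read. IC50 came from non-linear regression, mean of ≥3 experiments in duplicate.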

The test system of series [5] is Plasmodium falciparum. The series is described as follows: Gametocytocidal activity against Plasmodium falciparum NF54 HGL gametocytes assessed as inhibition of parasite viability after 72 hrs by ONE-Glo reagent based luminescence assay. Format: functional, organism-based. The gist of the method:
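NF54 gametocytes raised in 5% haematocrit RPMI1640/10% human serum, with 50 mM NAG on days 4–9. Mainly stage IV gametocytes isolated on day 11 by Percoll gradient and seeded at 5000 cells/well, final DMSO 0.1%. Incubated 72 h at 37 °C, 3% O2, 4% CO2; viability by ONE-Glo luminescence.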

Series [6] relates to Plasmodium falciparum. The series can be described thus: Antiplasmodial activity against asexual blood stage Plasmodium falciparum NF54 after 72 hrs by SYBR green-based fluorometric analysis. The following applies: NF54, 72 h. It counts as functional, organism-based. The essentials:
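Asexual NF54 seeded at 0.83% parasitaemia, 1.5% haematocrit, in RPMI1640 with 10% human serum. Serial dilutions, final DMSO 0.1%. Incubated 72 h at 37 °C under 3% O2, 4% CO2, then read by SYBR Green fluorescence.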

Series [7] concerns the target T1, Phosphoethanolamine N-methyltransferase (Plasmodium falciparum) (UniProt Q8IDQ9).
T1 sequence (whole entry): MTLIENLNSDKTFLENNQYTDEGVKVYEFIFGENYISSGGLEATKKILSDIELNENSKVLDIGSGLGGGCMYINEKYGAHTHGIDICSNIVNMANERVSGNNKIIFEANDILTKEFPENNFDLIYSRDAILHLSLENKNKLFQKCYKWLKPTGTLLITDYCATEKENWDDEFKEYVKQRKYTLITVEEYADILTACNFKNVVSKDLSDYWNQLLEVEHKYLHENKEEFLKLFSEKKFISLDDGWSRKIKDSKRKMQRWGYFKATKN
The series can be described thus: Inhibition of plasmodium falciparum phosphoethanolamine N-methyltransferase expressed in Escherichia coli assessed as remaining enzyme activity at 100 uM using phosphoethanolamine as substrate and [methyl-14C] SAM by radiochemical assay. The essentials: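 Recombinant PfPMT purified from E. coli, 2 μg per 100 μL reaction. Buffer 0.1 M HEPES-KOH pH 8.0, 2 mM Na2EDTA, 10% glycerol, 5% DMSO, with 30 μM SAM (100 nCi [methyl-14C]SAM) and 55 μM phosphoethanolamine; radiochemical read-out.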

`COc1ccccc1-c1ccc(CNCC2CCNCC2)o1`: the IC50 was 10 µM in series [1], greater than 15 µM in series [2] and 11.8 µM in series [4]. Further, in series [3], the CC50 at 24 h turned out to be 53 µM.
With `FC(F)(F)c1ccc(-c2cccc(CNCC3CCNCC3)n2)cc1`, the values for the IC50 in series [1], in series [2] and in series [4] were 0.46 µM, 3.4 µM and 4 µM, respectively.
Take `CN(C)CCCNCc1ccc(-c2ccc(Br)cc2Cl)o1`: the IC50 in series [1] was 1.2 µM; in series [2], 1.4 µM; in series [4] it was 1.1 µM. In series [3], the CC50 at 24 h is 5 µM.
As to `Fc1ccc(-c2ccc(CNCC3CCNCC3)o2)cc1`, the IC50 in series [1] was 2.1 µM; in series [2] it was 7.9 µM; in series [4], 6 µM.
Regarding `Oc1ccccc1-c1ccc(CNCC2CCNCC2)o1`, the half-maximal inhibitory concentration (IC50) in series [5] is 0.29 µM; in series [6] it was 0.26 µM; in series [1], 4.4 µM; in series [2] it was 9.6 µM; in series [4] it was 8.3 µM. Also, in series [3], the CC50 at 24 h was found to be 7 µM.
As to `N#Cc1ccc(-c2ccc(CNCC3CCNCC3)o2)cc1`, the values for the IC50 in series [1], in series [2] and in series [4] were 1.1 µM, 6.3 µM and 18.4 µM, respectively. Also, the Activity in series [7] stood at 73.2%.
The like results for `C[N+](C)(CCCNCc1ccc(-c2ccc(Cl)cc2Br)o1)Cc1ccccc1` were, in that order, 0.55 µM, 0.66 µM, 4.8 µM and 95.8%.
As for `Clc1ccc(-c2nnc(CNCC3CCNCC3)o2)c(Br)c1`, the values for the IC50 in series [1], in series [2] and in series [4] were greater than 13 µM, 7.9 µM and greater than 26 µM, respectively.
Regarding `Clc1ccc(-c2nnc(CNCC3CCNCC3)[nH]2)cc1`, the IC50 in series [1], in series [2] and in series [4] was greater than 13 µM throughout.
Regarding `c1ccc(-c2ccc(CNCC3CCNCC3)o2)cc1`, the IC50 in series [1] worked out at 3.5 µM; in series [2], 9.1 µM; in series [4] it was 8.6 µM.
Regarding `Clc1ccc(-c2ccc(CNCC3CCNCC3)o2)c(Br)c1`, the IC50 in series [1] was 0.51 µM; in series [2], 1.87 µM; in series [4] it was 1.1 µM. Also, the CC50 at 24 h in series [3] was less than 5 µM.
Turning to `Clc1cc(Br)ccc1-c1ccc(CNCC2CCNCC2)s1`, the IC50 in series [5] worked out at 0.02 µM; in series [6], 0.28 µM; in series [1], 0.73 µM; in series [2], 2.2 µM; in series [4], 0.85 µM. Besides, the CC50 at 24 h in series [3] is less than 5 µM.
`Clc1ccc(-c2ccc(CNCC3CCNCC3)s2)c(Br)c1`: the IC50 in series [5] worked out at 0.028 µM; in series [6], 0.42 µM; in series [1], 0.53 µM; in series [2], 1.4 µM; in series [4], 0.83 µM. In addition, in series [3], the CC50 at 24 h is less than 5 µM.
Consider `Clc1cc(-c2ccccc2)ccc1-c1ccc(CNCC2CCNCC2)o1`, for which the IC50 in series [1] was 1 µM; in series [2] it was 3 µM; in series [4], 1.4 µM. In series [3], the CC50 at 24 h was 5 µM.
Consider `Brc1ccc(-c2ccc(CNCC3CCNCC3)o2)cc1`, for which the IC50 in series [1] amounted to 1.1 µM; in series [2], 8 µM; in series [4] it was 4.4 µM.
As to `Brc1ccc2cc(CNCC3CCNCC3)sc2c1`, the IC50 in series [5] was found to be 0.053 µM; in series [6], 0.73 µM; in series [1], 1 µM; in series [2] it was 1.5 µM; in series [4], 1.4 µM.
Take `CN(C)c1ccc2nc3ccc(N(C)C)cc3[s+]c2c1` [METHYLENE BLUE ANHYDROUS]: in series [4], the IC50 amounted to 0.03 µM.
As to `FC(F)(F)c1ccc(-c2ccc(CNCC3CCNCC3)o2)cc1`, the IC50 came to 0.41 µM in series [1], 1.5 µM in series [2] and 1.9 µM in series [4]. The CC50 at 24 h in series [3] was 50 µM.
Regarding `C[N+](C)(C)CCCNCc1ccc(-c2ccc(Cl)cc2Br)o1`, the IC50 was 2.5 µM in series [1], 5.5 µM in series [2] and greater than 24 µM in series [4].
The like results for `Clc1ccccc1-c1ccc(CNCC2CCNCC2)o1` were, in that order, 2.1 µM, 4.3 µM and 5.9 µM.
